Activity calls are given as the source filed them. The calls are words filed in the database; no cut-off is given here.

Assay [1] relates to Mycobacterium tuberculosis variant bovis. Briefly: Inhibition of oleic acid synthesis in Mycobacterium bovis BCG str. Pasteur 1173P2 overexpressing ethA gene. Type of assay: functional. Summed up: (§1)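 Mid-log cultures in Sauton medium exposed to graded drug concentrations (μg/ml) for 16 h at 37°C, then pulsed with 1 μCi/ml [2-14C]acetate for 8 h at 37°C. Cells PBS-washed, hydrolysed with 15% tetrabutylammonium hydroxide at 100°C overnight, methylated with CH3I in CH2Cl2; fatty and mycolic acid methyl esters resolved by TLC and autoradiographed.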

Assay [2] shares this test system. Briefly: Inhibition of mycolic acid synthesis in Mycobacterium bovis BCG str. Pasteur 1173P2 overexpressing ethA gene. The class given is functional. Summed up:
as §1

Consider `CC(C)CCSc1ccc(NC(=S)Nc2ccc(SCCC(C)C)cc2)cc1`, for which the result in assay [1] and in assay [2] was Active.

Values taken from ChEMBL document CHEMBL1142097, “EthA, a common activator of thiocarbamide-containing drugs acting on different mycobacterial targets” (Antimicrob Agents Chemother, 2007).
